# Results taken from article PMC2849726 (Journal of medicinal chemistry, 2010).
# Entries after “also recorded” stand apart in the source; their conditions may differ.
# Assays:
# [1] = test system: ER+ and HER2++ breast cancer cells; settings: more selective than TAM; cited from earlier work
# [2] = test system: ZR-75-1 (estrogen receptor positive, HER2 over-expressing luminal-like breast cancer); experiment: Cell growth inhibition assay; assay type: cell-based, human; settings: for IC50: Homo sapiens, ZR-75-1, read-out: IC50 against the ZR-75-1 cell lines
# Summary of the method: (§1)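 Cells were grown in RPMI-1640 with 10% FBS and antibiotics at 37 °C in 5% CO2. Freshly trypsinized cells were seeded and test compound added from DMSO-diluted stock, then incubated 72 h after attachment. Cells were fixed with 10% TCA and stained 10 min with 0.4% SRB in 1% HOAc. Bound dye was dissolved in 10 mM trizma base and A515 read. ED50 is the concentration giving 50% reduction in net protein increase versus control, averaged over at least three independent determinations.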
# [3] = test system: SK-BR-3 (estrogen receptor negative, HER2 over-expressing luminal-like breast cancer); experiment: Cell growth inhibition assay; assay type: cell-based, human
# Summary of the method: as §1
# [4] = test system: MCF-7 (estrogen receptor positive luminal-like breast cancer); experiment: Cell growth inhibition assay; assay type: cell-based, human
# Summary of the method: as §1
# [5] = test system: ZR-75-1 xenograft; experiment: Antitumor activity in vivo, ZR-75-1 xenograft; parameters: species or system SCID mice; settings: 10 mg/kg i.p. qod to end
# Summary of the method: (§2)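 Human tumour cells were grown in RPMI 1640 with 10% heat-inactivated FBS, 2 mM glutamine and antibiotics, harvested in log phase and resuspended in PBS at 5 × 10^7 cells/mL. 1 × 10^7 cells were given s.c. in the right flank. Test compound was dosed i.p. at 10 mg/kg qod to end in 4% benzyl alcohol/6% cremophor/90% D5W. Controls were vehicle i.p. qod and paclitaxel 20 mg/kg i.p. q4d × 5. Caliper tumour volume = w²×l/2. %TGD was calculated from mean time to endpoint, with logrank P ≤ 0.05. At least five animals per group.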
# [6] = test system: PC-3 xenograft; experiment: Antitumor activity in vivo, PC-3 xenograft; parameters: species or system SCID mice; settings: 10 mg/kg i.p. qod to end
# Summary of the method: as §2
# [7] = test system: MDA-MB-231 xenograft; experiment: Antitumor activity in vivo, MDA-MB-231 xenograft; parameters: species or system SCID mice; settings: 10 mg/kg i.p. qod to end
# Summary of the method: as §2
# [8] = target: CK2α1 (Homo sapiens, UniProt P68400); experiment: Kinases inhibition assay, CK2α1; assay type: biochemical; settings: preliminary, Table 3 in supporting information
# CK2α1, sequence (P68400 whole entry): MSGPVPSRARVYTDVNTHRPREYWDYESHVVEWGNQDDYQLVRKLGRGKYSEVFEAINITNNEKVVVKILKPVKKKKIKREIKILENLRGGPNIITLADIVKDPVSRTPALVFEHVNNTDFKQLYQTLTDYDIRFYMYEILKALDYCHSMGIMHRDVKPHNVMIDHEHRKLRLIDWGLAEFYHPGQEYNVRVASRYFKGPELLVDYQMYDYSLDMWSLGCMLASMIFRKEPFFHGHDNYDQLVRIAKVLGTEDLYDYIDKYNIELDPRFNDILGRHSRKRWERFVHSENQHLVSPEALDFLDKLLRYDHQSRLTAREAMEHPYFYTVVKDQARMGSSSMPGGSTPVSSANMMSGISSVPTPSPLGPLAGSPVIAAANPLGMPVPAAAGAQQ
# [9] = target: ABL (Homo sapiens, UniProt P00519); experiment: Kinases inhibition assay, ABL; assay type: biochemical; settings: preliminary, Table 3 in supporting information
# ABL, sequence (P00519 whole entry, species assumed): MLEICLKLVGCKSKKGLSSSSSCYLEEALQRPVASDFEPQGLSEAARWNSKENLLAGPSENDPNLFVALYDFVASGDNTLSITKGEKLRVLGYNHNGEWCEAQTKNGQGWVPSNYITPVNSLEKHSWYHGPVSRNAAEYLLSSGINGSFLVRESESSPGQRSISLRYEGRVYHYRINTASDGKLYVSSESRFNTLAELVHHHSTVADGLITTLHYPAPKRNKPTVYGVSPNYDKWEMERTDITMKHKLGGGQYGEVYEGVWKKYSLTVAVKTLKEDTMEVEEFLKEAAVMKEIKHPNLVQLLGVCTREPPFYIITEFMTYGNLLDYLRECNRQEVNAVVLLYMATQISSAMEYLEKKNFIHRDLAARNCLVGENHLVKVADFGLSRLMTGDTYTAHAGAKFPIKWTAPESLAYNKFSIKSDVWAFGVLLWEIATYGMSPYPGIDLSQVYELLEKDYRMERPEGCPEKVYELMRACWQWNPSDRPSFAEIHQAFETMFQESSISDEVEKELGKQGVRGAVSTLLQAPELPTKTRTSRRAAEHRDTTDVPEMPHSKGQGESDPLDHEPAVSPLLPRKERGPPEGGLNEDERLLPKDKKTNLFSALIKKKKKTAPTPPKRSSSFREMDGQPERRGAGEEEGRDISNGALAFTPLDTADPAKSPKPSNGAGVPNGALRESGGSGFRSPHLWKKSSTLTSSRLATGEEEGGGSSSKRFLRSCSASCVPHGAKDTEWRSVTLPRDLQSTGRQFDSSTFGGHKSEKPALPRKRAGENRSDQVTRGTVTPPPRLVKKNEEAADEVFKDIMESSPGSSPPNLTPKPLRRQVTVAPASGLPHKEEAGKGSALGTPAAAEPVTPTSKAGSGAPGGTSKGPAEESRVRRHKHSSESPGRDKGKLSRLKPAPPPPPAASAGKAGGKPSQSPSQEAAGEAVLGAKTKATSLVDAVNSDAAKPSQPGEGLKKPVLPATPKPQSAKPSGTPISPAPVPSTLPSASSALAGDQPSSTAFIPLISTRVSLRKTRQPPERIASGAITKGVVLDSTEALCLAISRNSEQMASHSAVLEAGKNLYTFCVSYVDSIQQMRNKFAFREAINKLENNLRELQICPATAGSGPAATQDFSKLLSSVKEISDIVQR
# [10] = target: AKT1 (Homo sapiens, UniProt P31749); experiment: Kinases inhibition assay, AKT1; assay type: biochemical; settings: preliminary, Table 3 in supporting information
# AKT1, sequence (P31749 whole entry, species assumed): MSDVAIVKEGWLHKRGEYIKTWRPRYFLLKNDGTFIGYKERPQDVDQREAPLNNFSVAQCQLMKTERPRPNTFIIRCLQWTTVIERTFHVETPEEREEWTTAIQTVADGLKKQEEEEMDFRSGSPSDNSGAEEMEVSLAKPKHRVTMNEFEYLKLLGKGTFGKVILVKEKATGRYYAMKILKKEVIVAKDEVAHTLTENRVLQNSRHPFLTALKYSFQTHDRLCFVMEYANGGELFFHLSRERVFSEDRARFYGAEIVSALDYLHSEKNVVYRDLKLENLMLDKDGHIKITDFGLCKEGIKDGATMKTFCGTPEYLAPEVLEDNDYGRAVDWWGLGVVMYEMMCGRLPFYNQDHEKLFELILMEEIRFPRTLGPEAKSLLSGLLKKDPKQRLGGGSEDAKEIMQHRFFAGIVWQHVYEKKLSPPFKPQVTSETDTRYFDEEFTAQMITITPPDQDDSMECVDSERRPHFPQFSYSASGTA
# [11] = test system: human breast cancer cell lines; experiment: Cell line panel; assay type: cell-based; settings: total 29 cell lines, unpublished data
# [12] = test system: mammary gland side branching; experiment: Preliminary in vivo evaluation, mammary gland side branching; settings: BRCA1/p53 and wild-type mice, unpublished data
# [13] = test system: MCF-7 (estrogen receptor positive luminal-like breast cancer); settings: cited from earlier work
# [14] = test system: SK-BR-3 (estrogen receptor negative, HER2 over-expressing luminal-like breast cancer); settings: cited from earlier work
structure (smiles),measurement,setting,value
"Cc1cccc2c1ccc1c3occ(C)c3c(=O)oc21 [Compound 1, Neo-tanshinlactone]",selectivity relative to TAM,[1],20 fold
"Cc1coc2c1c(=O)oc1c3cccc(C(C)C)c3ccc21 [Compound 19, 6-Isopropyl-1-methyl-11H-benzo[h]furo[3,2-c]chromen-11-one]",ZR-75-1/SK-BR-3 selectivity ratio,[2],tenfold
same,IC50,[2],0.3 µg/mL
"CCCc1cccc2c1ccc1c3occ(C)c3c(=O)oc21 [Compound 20, 1-Methyl-6-propyl-11H-benzo[h]furo[3,2-c]chromen-11-one]",SK-BR-3/MCF-7 selectivity ratio,[3],approximately 12 fold
same,ZR-75-1/SK-BR-3 selectivity ratio,[2],threefold
same,IC50,[2],0.2 µg/mL
"COc1cccc2c1ccc1c3occ(C)c3c(=O)oc21 [Compound 21, 6-Methoxy-1-methyl-11H-benzo[h]furo[3,2-c]chromen-11-one]",ZR-75-1/MCF-7 selectivity ratio,[2]; more active against ZR-75-1 than MCF-7,23 fold
"Cc1coc2c1c(=O)oc1c3cccc(C(C)Br)c3ccc21 (stereo not drawn) [Compound 24, 6-(1-Bromoethyl)-1-methyl-11H-benzo[h]furo[3,2-c]chromen-11-one]",potency relative to 1 against SK-BR-3,[3],two- to three-fold more potent than 1
same,potency relative to 1 against ZR-75-1,[2],two- to three-fold more potent than 1
"Cc1ccc2c(=O)oc3c4ccccc4ccc3c2c1 [Compound 58, 9-Methyl-6H-dibenzo[c,h]chromen-6-one]",anti-breast cancer activity (in words),[3]; only SK-BR-3 tested,inactive
"CCc1cccc2c1ccc1c3oc(C)cc3c(=O)oc21 [Compound 51, 6-Ethyl-2-methyl-11H-benzo[h]furo[3,2-c]chromen-11-one]",activity against MCF-7 (in words),[4],completely inactive
CCc1cccc2c1ccc1c3occ(C)c3c(=O)oc21 [Compound 2],ZR-75-1 tumor xenograft growth (in words),[5],potent activity; also recorded: significant reduction in growth
same,effect on PC-3 xenograft (in words),[6],no effect
same,effect on MDA-MB-231 xenograft (in words),[7],no effect
same,suppression of CK2α1 (in words),[8],significantly suppressed
same,suppression of ABL (in words),[9],significantly suppressed
same,suppression of AKT1 (in words),[10],significantly suppressed
same,share of human breast cancer cell lines against which effective,[11],approximately 40%
same,mammary gland side branching (in words),[12],dramatically reduced
same,activity relative to 1 against MCF-7,[13],about twice as active
same,activity relative to 1 against SK-BR-3,[14],about twice as active
